Screens deposited in PubChem by several laboratories.
HCT116 bCat-KO = beta-catenin-lacking colon tumor cell growth suppression; HCT116 beta-catenin knockout viability, CellTiter-Glo, 60 h; hits give low values; viability, % at 10 µM; hit rate 1.5% among 140,000; AID 818;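 active = viability at or under a set limit, the compound median less 4 SD, cut at about 6% in these data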;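 also: 0% = Hyamine 1622 control at 20 µM and 100% = untreated cell control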
PMI act = phosphomannose isomerase (human) activation; purified human PMI, coupled resazurin fluorescence, 20 min; hits give high values; 1 = vehicle control, 0 substrate-free wells; activation factor at 20 µM; hit rate 0.005% among 190,000; AID 1214;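 active = activation factor of 2 or more at 20 µM, relative to plate controls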
Target sequence (P34949 whole entry, looked up): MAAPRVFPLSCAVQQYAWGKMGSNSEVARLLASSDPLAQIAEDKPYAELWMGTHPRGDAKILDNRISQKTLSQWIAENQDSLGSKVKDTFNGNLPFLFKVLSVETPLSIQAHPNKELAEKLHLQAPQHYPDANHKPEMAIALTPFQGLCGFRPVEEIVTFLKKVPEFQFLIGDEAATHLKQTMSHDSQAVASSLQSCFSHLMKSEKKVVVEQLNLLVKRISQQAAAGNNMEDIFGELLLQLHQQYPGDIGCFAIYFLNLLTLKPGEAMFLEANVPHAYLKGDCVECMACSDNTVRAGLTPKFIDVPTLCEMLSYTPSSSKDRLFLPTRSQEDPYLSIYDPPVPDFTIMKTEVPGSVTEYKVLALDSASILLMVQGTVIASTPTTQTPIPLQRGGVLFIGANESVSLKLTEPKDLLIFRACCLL
PMI act hi M6P = increases human PMI activity with near-saturating mannose 6-phosphate. P34949. coupled PMI enzyme assay, resazurin fluorescence, 20 min; hits give high values; 1 = untreated enzyme, 0 = substrate-free blank. activation factor at 20 µM. hit rate 0.34% among 190,000. AID 1216;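 active = activation factor of 2 or more at 20 µM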
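Technique: Diaphorase-driven resazurin-to-resorufin fluorescence, excitation 544, emission 590 nm | Assay system: Human PMI in coupled enzyme assay | Times: Enzyme reaction with compound 20 min at room temperature | Medium: HEPES-buffered pH 7.4 with magnesium and detergent | Reagent: Mannose-6-phosphate 1.0 mM (near-saturating) plus 0.22 mM NADP+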
PTEN del growth = PTEN-deleted cell growth suppression | HCT116 PTEN-null viability, CellTiter-Glo, 60 h; hits give low values | viability, % at 10 µM | hit rate 1.2% among 140,000 | AID 827;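 active = viability at or below a set limit, 4 SD under the median of all tested compounds, cut at about 3.7% in these data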;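 also: PTEN knockout HCT116 line with beta catenin targeted HCT116 as companion control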
L major viab = inhibitors of Leishmania major promastigote growth; AID 1063; inhibition, % at 10 µM; Leishmania major promastigotes, resazurin fluorescence viability; hit rate 9% among 200,000; in the data active = inhibition above about 50%;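 also: promastigotes grown with compound for 44 hours at 28 °C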
Starred values were filed as active, the others as inactive; x = no result shown. A selection: hits, their analogues and other compounds. The true share with any hit is near 9.6%.

SMILES | HCT116 bCat-KO | PMI act | PMI act hi M6P | PTEN del growth | L major viab
COc1ccccc1N(C)S(=O)(=O)c1ccc(Cl)c(C(=O)OCc2c(C)noc2C)c1 | x | 0.9 | 1 | x | 53.1*
CCCCN(C)C(=O)CC(NS(=O)(=O)c1ccc(NC(C)=O)cc1)C(C)C (stereo not drawn) | x | 1.1 | 1.1 | x | 50.2*
CN(CCN1CCOCC1)Cc1nc(-c2cccs2)no1 | x | 1 | 1.1 | x | 72.8*
COc1ccc(C2C=C(c3ccc(C)c(C)c3)Nc3ncnn32)c(OC)c1OC (stereo not drawn) | 40.4 | 1.2 | 1.1 | 38.9 | 79.9*
CC(Sc1nc2ccccc2s1)C(=O)c1c(N)n(C)c(=O)n(C)c1=O (stereo not drawn) | x | 0.9 | 1 | x | 7.5
CC1CCN(Cc2ccc(-c3nn[nH]n3)cc2)CC1 | 103.6 | 0.8 | 0.9 | 99.0 | -4.8
CCc1ccc(NC(=O)c2cnc(N3CCN(c4ccccn4)CC3)c3ccccc23)cc1 | x | 0.8 | 0.9 | x | 82.1*
O=C(N/N=C/c1ccc2c(c1)OCO2)c1ccc2ccccc2n1 | x | 1 | 0.9 | x | 77.9*
Nc1nnc(SCc2ccc(Cl)cc2)s1 | 0.8* | 0.9 | 0.9 | 0.8* | -3.1
CCCCCCOc1ccc(/C(C)=N/NC2=NCCN2)cc1[N+](=O)[O-] | x | 1 | 1.1 | x | 100.3*
Nc1c(N2CCCC2)cc(Cl)c2nonc12 | 94.9 | 0.5 | 0.4 | 106.4 | 86.4*
N#CCOc1nc(N2CCCCC2)nc(N2CCCCC2)n1 | x | 1 | 1.1 | x | 16.5
CC(=O)Nc1cccc(C(=O)/C=C/c2ccc(N(C)C)cc2)c1 | 56.1 | 1 | 0.8 | 58.4 | 6.8
Cc1ccc(Nc2ccc(N3CCN(c4ccc([N+](=O)[O-])cc4)CC3)nn2)cc1 | x | 1.2 | 1.1 | x | -5.2
Cn1c(/C=N/c2nc3ccccc3[nH]2)nc2ccccc21 | 81.3 | 0.9 | 0.9 | 96.3 | 100.4*
CCCN1CCC(NC(=O)Nc2cc(Cl)ccc2OC)CC1 | x | 0.9 | 1 | x | 7.3
CCOc1ccc2nc(SC3CC(=O)N(c4ccc(OC)cc4OC)C3=O)sc2c1 (stereo not drawn) | x | 0.8 | 0.9 | x | -4.5
O=C(Nc1ccc(-c2nc3ccccc3[nH]2)cc1)c1ccc(N2C(=O)CCC2=O)cc1 | 99.0 | 1.1 | 1 | 98.6 | 50.0*
COC(=O)c1c(-c2ccc3ccccc3c2)csc1NC(=O)Cc1ccc(OC)c(OC)c1 | 102.5 | 1 | 0.9 | 106.5 | 21.9
O=[N+]([O-])c1ccc(N2CCN(c3nc(-c4ccc(Cl)cc4)cs3)CC2)cc1 | 64.4 | 1 | 1 | 65.9 | 97.7*
CCn1c(=O)c(C(=O)NNS(=O)(=O)c2ccc(C)cc2)c(O)c2ccccc21 | 97.0 | 1 | 1 | 96.0 | 58.9*
COc1cc(C(=O)O)nc2ccc([N+](=O)[O-])cc12 | x | 1 | 1 | x | 0.5
Cc1cc(N2CCN(c3ccccc3)CC2)nc(-c2ccccc2O)n1 | 72.4 | 0.9 | 1 | 55.7 | 3.1
COc1cccc(C2C(C(=O)OCc3ccccc3)=C(C)Nc3ncnn32)c1OC (stereo not drawn) | 93.9 | 1 | 1 | 78.9 | 90.8*
O=C(Nc1ccc(Br)cc1F)c1ccc2c(c1)N(Cc1ccccc1)C(=O)CS2=O (stereo not drawn) | 76.8 | 0.9 | 1 | 75.0 | 99.6*
SMILES | HCT116 bCat-KO | PMI act | PMI act hi M6P | PTEN del growth | L major viab
CCC(C)(C)n1nnnc1C(c1cccnc1)N1CCCC(C)C1 (stereo not drawn) | x | 1 | 1 | x | 87.2*
COc1cc(NC(=O)COC(C)=O)c(C)cc1[N+](=O)[O-] | 95.3 | 1 | 1.1 | 96.5 | -3.5
NS(=O)(=O)c1ccc(CCNC(=O)c2ccc(C#CC3(O)CCCCC3)cc2)cc1 | x | 0.9 | 0.9 | x | -5.4
CC(C)NC(=O)CN(C(=O)CCC(=O)Nc1ccccn1)c1ccc(F)c(Cl)c1 | 99.1 | 1 | 0.9 | 98.9 | 0.8
O=C(COC(=O)CNC(=O)c1ccccc1)Nc1ccc(S(=O)(=O)N2CCOCC2)cc1 | x | 1 | 0.9 | x | -7.7
COC(=O)c1ccc(CN2CCCC(CCC(=O)NCc3ccc(C)o3)C2)cc1 (stereo not drawn) | x | 1 | 0.9 | x | 76.9*
Cc1ccc2nc(NC(=O)Cn3nc(C)c([N+](=O)[O-])c3C)sc2c1 | 95.4 | 0.9 | 0.8 | 104.8 | 68.7*
Cc1nc2cc(Nc3nnc(-c4ccccc4)c4ccccc34)ccc2n1C | 97.0 | 1 | 0.9 | 86.7 | 88.4*
Cc1ccc(NC(=S)N(CCCN2CCCC2)Cc2cccn2Cc2ccc(Cl)cc2)cc1Cl | x | 1 | 1.1 | x | 100.2*
Fc1ccc(Sc2nc(-c3ccccc3)nnc2C(F)(F)F)cc1 | 4.1* | 0.9 | 0.9 | 2.1* | 47.9
Cc1cccc2[nH]c3c(N4CCN(C(=O)c5ccco5)CC4)ncnc3c12 | 70.9 | 0.9 | 0.9 | 59.9 | 82.0*
Cc1cc(NC(=O)CSc2nnc(-c3ccc(S(=O)(=O)N4CCCC4)cc3)n2C)no1 | 106.2 | 1 | 1 | 105.8 | -0.7
Cc1ccc(Nc2nc(-c3ccc(S(=O)(=O)N4CCOCC4)cc3)cs2)cc1Cl | 30.6 | 0.9 | 0.9 | 31.6 | 29.3
CN1C(=O)/C(=C/c2cccc(Cl)c2)Sc2ccc(C(=O)NCc3cccnc3)cc21 | x | 1 | 0.9 | x | 40.2
COc1ccccc1OCCCC(=O)Nc1ccc([N+](=O)[O-])cc1Br | x | 0.9 | 0.9 | x | -6.2
CCOC(=O)N1CCC(n2c(SCC(=O)N3CCCC3)nc3ccccc3c2=O)CC1 | 73.7 | 1.1 | 1 | 81.4 | 0.7
Cc1ccc(S(=O)(=O)N(C)c2ccc(OCC(=O)Nc3nc4c(ccc5ccccc54)s3)cc2)cc1 | 80.0 | 1 | 0.9 | 79.8 | 11.2
Cc1ncc(CN2CCC(CO)(CCc3ccccc3)CC2)s1 | x | 0.9 | 0.8 | x | 83.9*
COc1ccc(-n2c(SCC(=O)Nc3ccc4c(c3)OCO4)nc3c(c2=O)SCC3)cc1 | 101.5 | 0.8 | 0.9 | 104.1 | 10.8
OCCN1CCN(C(=S)Nc2ccc(SC(F)F)cc2)CC1 | x | 1 | 1 | x | 13.5
CCOc1cc2c(cc1OCC)C(c1ccc(OC)c(OC)c1)N(c1ccc(C(=O)O)cc1)C(=O)C2 (stereo not drawn) | x | 1 | 0.9 | x | -2.6
Cc1cc(C)n(-c2nnc(C)n2/N=C/c2cc(Br)ccc2OCc2ccccc2)n1 | 9.4 | 1 | 0.9 | 9.5 | 89.2*
Cc1ccc(OCC(=O)Nc2ccc(F)cc2)c([N+](=O)[O-])n1 | x | 1 | 1 | x | 7.1
Cc1ccc(OCC(O)Cn2c(=N)n(CCN3CCOCC3)c3ccccc32)cc1 (stereo not drawn) | 58.8 | 1 | 1 | 61.6 | 4.8
Cc1ccc(S(=O)(=O)N2CCOCC2)cc1NC(=O)CSc1nccn1C | 90.7 | 0.9 | 1 | 101.0 | -2.8
CC(=O)Nc1ccc(C(=O)OCc2ccc(Cl)c(Cl)c2)cc1 | 96.5 | 0.8 | 0.9 | 103.8 | 62.0*
O=C(CCl)N(c1ccccc1)c1ccccc1 | x | 1 | 1 | x | 77.2*
CCOC(=O)C1=C(c2ccccc2)Nc2ncnn2C1c1ccc(OC)c(OC)c1OC (stereo not drawn) | 98.8 | 1 | 1 | 105.1 | 86.2*
